≈ marks a conversion by molar mass, not a printed value.
Columns and labels:
[1] = test system: Raji; assay: Inhibitory effect on the proliferation of human B-lymphoblast Raji cells.; type: functional, cell-based
Procedure, shortened: (§1)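 7.5 × 10^4 cells in growth medium were exposed in microplate wells to a range of compound concentrations. Proliferation ran 72 h at 37 °C under humidified, CO2-controlled conditions, followed by Coulter counter cell counts. IC50 is the compound concentration giving 50% inhibition of proliferation.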

[2] = test system: MT4; assay: Inhibitory effect on the proliferation of human T-lymphocyte MT-4 cells; type: functional, cell-based
Procedure, shortened: (§2)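 MT-4 cells (7.5 × 10^4 per well) in growth medium were incubated with graded compound concentrations for 120 h at 37 °C in a humidified CO2 atmosphere. Cell viability was assessed by trypan blue dye exclusion. IC50 is the concentration required for 50% inhibition of proliferation.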

[3] = test system: L1210; assay: Inhibitory effect on the proliferation of murine leukemia L1210 cells.; type: functional, cell-based; details: Mus musculus
Procedure, shortened: (§3)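 5 × 10^4 cells were suspended in growth medium in microplate wells with varying concentrations of compound. They grew for 48 h at 37 °C in a humidified CO2-controlled atmosphere and were then counted in a Coulter counter. IC50 is the concentration inhibiting cell proliferation by 50%.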

[4] = Inhibitory effect on the proliferation of human T-lymphoblast molt/4F cells; type: functional; procedure, shortened: as §1
[5] = Inhibitory effect on the proliferation of murine mammary carcinoma FM3A cells; type: functional, cell-based; details: Mus musculus; procedure, shortened: as §3
[6] = test system: MT4; assay: Inhibitory effect on the proliferation of human T-lymphocyte MT-4 cells.; type: functional, cell-based; procedure, shortened: as §2
[7] = test system: L1210; assay: Inhibitory effect on the proliferation of murine leukemia L1210 cells; type: functional, cell-based; details: Mus musculus; procedure, shortened: as §3
[8] = test system: Raji; assay: Inhibitory effect on the proliferation of human B-lymphoblast Raji cells; type: functional, cell-based; procedure, shortened: as §1
[9] = Inhibitory effect on the proliferation of T-lymphoblast molt/4F cells.; type: functional; details: Homo sapiens; procedure, shortened: as §1

Structure (SMILES) | IC50 [1] | IC50 [2] | IC50 [3] | IC50 [4] | IC50 [5] | IC50 [6] | IC50 [7] | IC50 [8] | IC50 [9]
C/C(=C\COc1ccccc1)CC/C=C(\C)C1=CC(=O)C(C)(C)O1 | 40.3 µg/mL (≈ 123 µM) | 29.4 µg/mL (≈ 90.1 µM) | 38.7 µg/mL (≈ 119 µM) | 35.2 µg/mL (≈ 108 µM) | 44.2 µg/mL (≈ 135 µM) | – | – | – | –
C/C(=C\COc1ccc2ccccc2c1)CC/C=C(\C)C1CC(=O)C(C)(C)O1 (stereo not given) | 47.9 µg/mL (≈ 127 µM) | – | 24.9 µg/mL (≈ 65.8 µM) | 26.9 µg/mL (≈ 71.1 µM) | 38.4 µg/mL (≈ 101 µM) | 48.8 µg/mL (≈ 129 µM) | – | – | –
COc1ccc(OC/C=C(\C)CC/C=C(\C)C2=CC(=O)C(C)(C)O2)cc1 | – | 33.9 µg/mL (≈ 95.1 µM) | – | 38.6 µg/mL (≈ 108 µM) | 43.8 µg/mL (≈ 123 µM) | – | 40.2 µg/mL (≈ 113 µM) | 43 µg/mL (≈ 121 µM) | –
C/C(=C\COc1ccccc1)CC/C=C(\C)C1CC(=O)C(C)(C)O1 (stereo not given) | – | 43.1 µg/mL (≈ 131 µM) | – | 27.6 µg/mL (≈ 84 µM) | 59 µg/mL (≈ 180 µM) | – | 64 µg/mL (≈ 195 µM) | 50.7 µg/mL (≈ 154 µM) | –
C/C(=C\COc1ccc2ccccc2c1)CC/C=C(\C)C1=CC(=O)C(C)(C)O1 | 63.2 µg/mL (≈ 168 µM) | – | 47.4 µg/mL (≈ 126 µM) | 51.6 µg/mL (≈ 137 µM) | 56.4 µg/mL (≈ 150 µM) | 38.6 µg/mL (≈ 103 µM) | – | – | –
C/C(=C\COc1ccc2ccc(=O)oc2c1)CC/C=C(\C)C1CC(=O)C(C)(C)O1 (stereo not given) | 50.7 µg/mL (≈ 128 µM) | – | 64.5 µg/mL (≈ 163 µM) | – | 54.2 µg/mL (≈ 137 µM) | 42.9 µg/mL (≈ 108 µM) | – | – | 24.2 µg/mL (≈ 61 µM)
COc1cccc(OC/C=C(\C)CC/C=C(\C)C2CC(=O)C(C)(C)O2)c1 (stereo not given) | – | 51.5 µg/mL (≈ 144 µM) | – | 33.8 µg/mL (≈ 94.3 µM) | 68.7 µg/mL (≈ 192 µM) | – | 66.5 µg/mL (≈ 186 µM) | 50 µg/mL (≈ 139 µM) | –
C/C(=C\COc1ccc2ccc(=O)oc2c1)CC/C=C(\C)C1=CC(=O)C(C)(C)O1 | 25.2 µg/mL (≈ 63.9 µM) | – | 39.7 µg/mL (≈ 101 µM) | – | 53.7 µg/mL (≈ 136 µM) | 15.6 µg/mL (≈ 39.5 µM) | – | – | 28.5 µg/mL (≈ 72.2 µM)
C/C(=C\COc1ccc2ccc(=O)oc2c1)C1CC(=O)C(C)(C)O1 (stereo not given) | 226 µg/mL (≈ 688 µM) | – | 211 µg/mL (≈ 643 µM) | – | 215 µg/mL (≈ 655 µM) | 107 µg/mL (≈ 326 µM) | – | – | 97.5 µg/mL (≈ 297 µM)
COc1cccc(OC/C=C(\C)CC/C=C(\C)C2=CC(=O)C(C)(C)O2)c1 | – | 34 µg/mL (≈ 95.4 µM) | – | 35.9 µg/mL (≈ 101 µM) | 45.9 µg/mL (≈ 129 µM) | – | 36.3 µg/mL (≈ 102 µM) | 45.8 µg/mL (≈ 128 µM) | –
C/C(=C\COc1ccc2ccc(=O)oc2c1)C1=CC(=O)C(C)(C)O1 [GEIPARVARIN] | 8.25 µg/mL (≈ 25.3 µM) | – | 5.31 µg/mL (≈ 16.3 µM) | – | 7.87 µg/mL (≈ 24.1 µM) | 1.64 µg/mL (≈ 5.03 µM) | – | – | 7.92 µg/mL (≈ 24.3 µM)
C/C(=C\COc1c(Cl)cccc1Cl)CC/C=C(\C)C1CC(=O)C(C)(C)O1 (stereo not given) | 59.9 µg/mL (≈ 151 µM) | 32.5 µg/mL (≈ 81.8 µM) | – | 50.5 µg/mL (≈ 127 µM) | 51.2 µg/mL (≈ 129 µM) | – | 58 µg/mL (≈ 146 µM) | – | –
C/C(=C\COc1c(Cl)cccc1Cl)CC/C=C(\C)C1=CC(=O)C(C)(C)O1 | – | 15.5 µg/mL (≈ 39.2 µM) | – | 27.4 µg/mL (≈ 69.3 µM) | 35.3 µg/mL (≈ 89.3 µM) | – | 30.7 µg/mL (≈ 77.7 µM) | 26.2 µg/mL (≈ 66.3 µM) | –
